The record followed here is ChEMBL document CHEMBL3272055, “2,3-Disubstituted 1,8-naphthyridines as potential diuretic agents. 2. 5,7-Dimethyl derivatives” (J Med Chem, 1977).

A value given as a limit tells only on which side of the number the result lay.

The subject of data set [1] is Rattus norvegicus. Nature of the data set: Diuretic activity in saline-loaded Wistar albino rat assessed as increase of saline-load excretion at 15 mg/kg, ip measured for 6 hrs relative to control. It is filed as functional, Urine. The note with it: route intraperitoneal. An outline of the steps: (§1)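 Saline-loaded rats given compound ip, screened at 15 mg/kg, with actives retested at 2 mg/kg. Diuresis was read as urine volume output over 6 h by a modified Lipschitz method and expressed as % of the saline load excreted, as an increase over controls. A response under 21.8% above control was counted insignificant. Activity was also expressed relative to triamterene.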

Data set [2] has as its system Rattus norvegicus. As to the kind of experiment: Diuretic activity in nonloaded rat assessed as urine volume at 15 mg/kg after 6 hrs relative to control. It is filed as functional. A digest of the protocol: (§2)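 Nonloaded rats dosed at 2 or 15 mg/kg. Urine was collected cumulatively over 6 h and urine volume, Na+ and K+ (mequiv) measured. Values are means of eight rats, reported as drug versus control, with the Na+/K+ ratio derived from these.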

The subject of data set [3] is Rattus norvegicus. Nature of the data set: Diuretic activity in saline-loaded Wistar albino rat assessed as increase of saline-load excretion at 2 mg/kg, ip measured for 6 hrs relative to control. It is filed as functional, Urine. The note with it: route intraperitoneal. A digest of the protocol: as §1
Data set [4] deals with Rattus norvegicus. As to the kind of experiment: Diuretic activity in saline-loaded Wistar albino rat assessed as increase of saline-load excretion at 15 mg/kg, ip measured for 6 hrs relative to triamterene. It is filed as functional, Urine. The note with it: route intraperitoneal. A digest of the protocol: as §1
The test system of data set [5] is Rattus norvegicus. As to the kind of experiment: Toxicity in nonloaded rat assessed as kaluretic effect by measuring increase in K+ secretion at 15 mg/kg after 6 hrs relative to control. It is filed as organism-based. More on the design: dose 15 mg/kg. The settings on record: in vivo. An outline of the steps: as §2
In data set [6] the test system is Rattus norvegicus. Nature of the data set: Ratio of natriuretic activity in nonloaded rat assessed as increase in Na+ secretion at 15 mg/kg to kaliuretic activity in nonloaded rat assessed as increase in K+ secretion at 15 mg/kg. An outline of the steps: as §2
Data set [7] deals with Rattus norvegicus. As to the kind of experiment: Natriuretic activity in nonloaded rat assessed as increase in Na+ secretion at 15 mg/kg after 6 hrs relative to control. The data set is classed as functional. A digest of the protocol:
as §2

The test system of data set [8] is Rattus norvegicus. Nature of the data set: Diuretic activity in saline-loaded Wistar albino rat assessed as increase of saline-load excretion at 2 mg/kg, ip measured for 6 hrs relative to triamterene. It is filed as functional, Urine. The settings on record: route intraperitoneal. A digest of the protocol:
as §1

Data set [9] concerns Rattus norvegicus. As to the kind of experiment: Ratio of natriuretic activity in nonloaded rat assessed as increase in Na+ secretion at 2 mg/kg to kaliuretic activity in nonloaded rat assessed as increase in K+ secretion at 2 mg/kg. A digest of the protocol: as §2
Data set [10] has as its system Rattus norvegicus. As to the kind of experiment: Diuretic activity in nonloaded rat assessed as urine volume at 2 mg/kg after 6 hrs relative to control. The data set is classed as functional. An outline of the steps: as §2
The test system of data set [11] is Rattus norvegicus. Nature of the data set: Natriuretic activity in nonloaded rat assessed as increase in Na+ secretion at 2 mg/kg after 6 hrs relative to control. It is filed as functional. An outline of the steps: as §2
Data set [12] has as its system Rattus norvegicus. Nature of the data set: Toxicity in nonloaded rat assessed as kaluretic effect by measuring increase in K+ secretion at 2 mg/kg after 6 hrs relative to control. The data set is classed as organism-based. The note with it: in vivo. Also noted: dose 2 mg/kg. A digest of the protocol: as §2

On to `CCCNC(=O)c1cc2c(C)cc(C)nc2nc1N`, for which the Activity is 53.7% with Rattus norvegicus [1]; 3.9 mL in the data set with Rattus norvegicus [2]; below 21.8% in the data set on Rattus norvegicus [3]; 0.25 milliequivalent in the data set with Rattus norvegicus [5]; 0.41 milliequivalent in the data set on Rattus norvegicus [7]. For the same compound, in the data set on Rattus norvegicus [4], the “fold change (FC)” value is 0.93. Moreover, the Ratio with Rattus norvegicus [6] is recorded as 1.64.

Regarding `Cl.NC(=O)c1cc2cccnc2nc1N.O`, the Activity in the data set with Rattus norvegicus [1] is 67.5%; with Rattus norvegicus [2] it was 5.3 mL; in the data set on Rattus norvegicus [3], 62.9%; in the data set with Rattus norvegicus [5], 0.161 milliequivalent; with Rattus norvegicus [7], 0.765 milliequivalent. For the same compound, the “fold change (FC)” value came out at 1.41 in the data set with Rattus norvegicus [4] and 3 in the data set with Rattus norvegicus [8]. The Ratio with Rattus norvegicus [6] is 4.75.

Consider `COC(=O)c1cc2c(C)cc(C)nc2nc1N`, for which the Activity with Rattus norvegicus [1] was 47.3%; with Rattus norvegicus [2], 1.6 mL; in the data set with Rattus norvegicus [3], below 21.8%; in the data set with Rattus norvegicus [5], 0.21 milliequivalent; in the data set with Rattus norvegicus [7], 0.221 milliequivalent. The “fold change (FC)” value in the data set with Rattus norvegicus [4] amounted to 0.82. The Ratio with Rattus norvegicus [6] was 1.05.

For the compound `Nc1nc(N)c2nc(-c3ccccc3)c(N)nc2n1` [TRIAMTERENE], the Activity in the data set on Rattus norvegicus [1] amounted to 57.8%; in the data set with Rattus norvegicus [2], 4.9 mL; in the data set on Rattus norvegicus [3] it was 34.5%; with Rattus norvegicus [5], 0.136 milliequivalent; with Rattus norvegicus [7] it was 0.804 milliequivalent. The Ratio with Rattus norvegicus [6] stood at 5.84.

For the compound `CCNC(=O)c1cc2c(C)cc(C)nc2nc1N`, the Activity in the data set on Rattus norvegicus [1] is 47.7%; in the data set with Rattus norvegicus [2], 3.7 mL; in the data set on Rattus norvegicus [3], below 21.8%; in the data set on Rattus norvegicus [5], 0.301 milliequivalent; in the data set with Rattus norvegicus [7], 0.495 milliequivalent. Further, the “fold change (FC)” value in the data set with Rattus norvegicus [4] turned out to be 0.83. In addition, the Ratio in the data set with Rattus norvegicus [6] worked out at 1.64.

As for `CCCCCNC(=O)c1cc2c(C)cc(C)nc2nc1N`, the Activity is 23.4% with Rattus norvegicus [1]; 2.9 mL in the data set on Rattus norvegicus [2]; below 21.8% with Rattus norvegicus [3]; 0.263 milliequivalent in the data set with Rattus norvegicus [5]; 0.39 milliequivalent with Rattus norvegicus [7]. Further, the “fold change (FC)” value in the data set with Rattus norvegicus [4] came out at 0.4. In addition, the Ratio in the data set with Rattus norvegicus [6] is 1.48.

On to `CCCCNC(=O)c1cc2c(C)cc(C)nc2nc1N`, for which the figures for the Ratio in the data set with Rattus norvegicus [9] and in the data set on Rattus norvegicus [6] were 2.17 and 1.71, respectively. The Activity in the data set with Rattus norvegicus [1] was 152.7%; with Rattus norvegicus [10] it was 3.7 mL; with Rattus norvegicus [11], 0.471 milliequivalent; in the data set with Rattus norvegicus [2], 4.1 mL; in the data set with Rattus norvegicus [3] it was 43.2%; in the data set with Rattus norvegicus [12], 0.217 milliequivalent. Also, the Activity in the data set on Rattus norvegicus [5] came out at 0.25 milliequivalent; in the data set with Rattus norvegicus [7], 0.427 milliequivalent. The “fold change (FC)” value is given as 2.64 in the data set on Rattus norvegicus [4] and 1.25 in the data set with Rattus norvegicus [8].
